Test results from ChEMBL document CHEMBL1124186, “Synthesis and evaluation of tylosin-related macrolides modified at the aldehyde function: a new series of orally effective antibiotics” (1988).
Values after ≈ are worked out from the molar mass of the structure shown.

Assays:
Haemophilus influenzae [1] = assay: In vitro antimicrobial activity against aerobic bacteria Haemophilus influenzae MX366,; format: functional
Streptococcus [2] = assay: In vitro antimicrobial activity against aerobic bacteria Streptococcus D 2041; format: functional
Fusobacterium = assay: In vitro antimicrobial activity against anaerobic bacteria fusobacterium symbiosum 1470; format: functional
Streptococcus pyogenes [3] = assay: Effective dose against Streptococcus pyogenes administered orally; format: functional; settings: po
In short: (§1)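 Mouse protection test: infected mice were dosed twice, at 1 and 5 h postinfection, either subcutaneously or orally. […] The result is expressed as ED50 in mg/kg × 2.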

Streptococcus viridans = assay: In vitro antimicrobial activity against aerobic bacteria Streptococcus viridans 9943; format: functional
[4] = tested on: Peptostreptococcus anaerobius; assay: In vitro antimicrobial activity against anaerobic bacteria eubacterium peptostreptococcus anaerobius 1428,; format: functional
[5] = tested on: Prevotella melaninogenica; assay: In vitro antimicrobial activity against anaerobic bacteria bacteroides melaninogenicus 2736; format: functional
Staphylococcus aureus [6] = assay: In vitro antimicrobial activity against aerobic bacteria Staphylococcus aureus 513E; format: functional
[7] = tested on: Peptoniphilus asaccharolyticus; assay: In vitro antimicrobial activity against anaerobic bacteria peptococcus asaccharolyticus 1302; format: functional
Streptococcus pneumoniae [8] = assay: In vitro antimicrobial activity against Streptococcus pneumoniae; format: functional
Streptococcus [9] = assay: In vitro antimicrobial activity against aerobic bacteria Streptococcus C 24; format: functional
Staphylococcus aureus [10] = assay: In vitro antimicrobial activity against aerobic bacteria Staphylococcus aureus X400; format: functional
[11] = tested on: Staphylococcus epidermidis; assay: In vitro antimicrobial activity against aerobic bacteria Streptococcus epi 270; format: functional
Streptococcus pyogenes [12] = assay: In vivo effective dose against experimental infections in rodent caused by Streptococcus pyogenes C203 when administered orally; format: functional; settings: po
[13] = tested on: Haemophilus parainfluenzae; assay: In vitro antimicrobial activity against aerobic bacteria Haemophilus parainfluenzae 9796; format: functional
Streptococcus [14] = assay: In vitro antimicrobial activity against aerobic bacteria Streptococcus G Kruder; format: functional; settings: Streptococcus; read-out: MIC
[15] = tested on: Bacteroides thetaiotaomicron; assay: In vitro antimicrobial activity against anaerobic bacteria bacteroides thetaiotaomicron 1438; format: functional
Clostridium septicum = assay: In vitro antimicrobial activity against anaerobic bacteria clostridium septicum 1128; format: functional
[16] = tested on: Fusobacterium necrophorum; assay: In vitro antimicrobial activity against anaerobic bacteria usobacterium necrophorum 6054A; format: functional
Streptococcus [17] = assay: In vitro antimicrobial activity against aerobic bacteria Streptococcus D 8043; format: functional
[18] = In vitro antimicrobial activity against anaerobic bacteria peptostreptococcus intermedius 1264; format: functional
Clostridium perfringens = assay: In vitro antimicrobial activity against anaerobic bacteria clostridium perfringens 81,; format: functional
Streptococcus sanguinis = assay: In vitro antimicrobial activity against aerobic bacteria Streptococcus sanguis MX132; format: functional
Haemophilus influenzae [19] = assay: In vitro antimicrobial activity against Haemophilus influenzae.; format: functional
Enterococcus faecium = assay: In vitro antimicrobial activity against Streptococcus faecium X66; format: functional, streptococcus fae-cium
Clostridioides difficile = assay: In vitro antimicrobial activity against anaerobic bacteria Clostridium difficile 2994; format: functional
Bacteroides fragilis [20] = assay: In vitro antimicrobial activity against anaerobic bacteria bacteroides fragilis 1936B,; format: functional
[21] = tested on: Staphylococcus epidermidis; assay: In vitro antimicrobial activity against aerobic bacteria Streptococcus epi 222; format: functional
Staphylococcus aureus [22] = assay: In vitro antimicrobial activity against aerobic bacteria Staphylococcus aureus V140,; format: functional
Anaerococcus prevotii = assay: In vitro antimicrobial activity against anaerobic bacteria peptococcus prevoti 1281; format: functional
Haemophilus influenzae [23] = assay: In vitro antimicrobial activity against aerobic bacteria Haemophilus influenzae 465; format: functional
Streptococcus [24] = assay: In vitro antimicrobial activity against aerobic bacteria Streptococcus B 8; format: functional
Streptococcus pyogenes [25] = assay: In vitro antimicrobial activity against Streptococcus pyogenes C203; format: functional
Bacteroides fragilis [26] = assay: In vitro antimicrobial activity against anaerobic bacteria bacteroides fragilis 111; format: functional
Staphylococcus aureus [27] = assay: In vitro antimicrobial activity against aerobic bacteria Staphylococcus aureus V135; format: functional
Chlamydia trachomatis = assay: In vitro antimicrobial activity against chlamydia trachomatis.; format: functional
Collinsella aerofaciens [28] = assay: In vitro antimicrobial activity against anaerobic bacteria aerofaciens 1235; format: functional
[29] = tested on: Prevotella melaninogenica; assay: In vitro antimicrobial activity against anaerobic bacteria bacteroides melaninogenicus 1856,; format: functional
Streptococcus pneumoniae [30] = assay: In vitro antimicrobial activity against aerobic bacteria Streptococcus pneumoniae B1-438; format: functional, streptococcus pneum
Staphylococcus aureus [31] = assay: In vitro antimicrobial activity against Staphylococcus aureus X1; format: functional
Phocaeicola vulgatus = assay: In vitro antimicrobial activity against anaerobic bacteria bacteroides vulgatus 1211; format: functional
Streptococcus pyogenes [32] = assay: Antimicrobial activity against Streptococcus pyogenes C203; format: functional
Streptococcus pyogenes [33] = assay: Effective dose against Streptococcus pyogenes C203 when administered sc; format: functional; in short: as §1
Haemophilus influenzae [34] = assay: In vitro antimicrobial activity against aerobic bacteria Haemophilus influenzae 76; format: functional
[35] = tested on: Staphylococcus epidermidis; assay: In vitro antimicrobial activity against Staphylococcus epidermidis EPI1; format: functional
Staphylococcus aureus [36] = assay: In vitro antimicrobial activity against aerobic bacteria Staphylococcus aureus V41; format: functional
Streptococcus [37] = assay: In vitro antimicrobial activity against aerobic bacteria Streptococcus B 5; format: functional
Streptococcus [38] = assay: In vitro antimicrobial activity against aerobic bacteria Streptococcus D 9960; format: functional
Streptococcus pyogenes [39] = assay: In vivo effective dose against experimental infections in rodent caused by Streptococcus pyogenes C203 when administered sc; format: functional
Cutibacterium acnes = assay: In vitro antimicrobial activity against anaerobic bacteria propionibacterium acnes 79; format: functional
Bacteroides fragilis [40] = assay: In vitro antimicrobial activity against anaerobic bacteria bacteroides fragilis 1877; format: functional
Eikenella corrodens = assay: In vitro antimicrobial activity against anaerobic bacteria bacteroides corrodens 1874; format: functional
Collinsella aerofaciens [41] = assay: In vitro antimicrobial activity against anaerobic bacteria eubacterium aerofaciens 1235; format: functional
Streptococcus pyogenes [42] = assay: In vivo effective dose against Streptococcus pyogenes C203 when administered orally; format: functional; settings: po
Streptococcus pyogenes [43] = assay: In vivo effective dose against Streptococcus pyogenes C203 when administered sc; format: functional

CC[C@H]1OC(=O)C[C@@H](O)[C@H](C)[C@@H](O[C@@H]2O[C@H](C)[C@@H](O[C@H]3C[C@@](C)(O)[C@@H](O)[C@H](C)O3)[C@H](N(C)C)[C@H]2O)[C@@H](CC=O)C[C@@H](C)C(=O)/C=C/C(C)=C/[C@@H]1CO[C@@H]1O[C@H](C)[C@@H](O)[C@@H](OC)[C@H]1OC [TYLOSIN]
MIC (Haemophilus influenzae [1]): 16 µg/mL (≈ 17.5 µM) | MIC (Streptococcus [2]): 1 µg/mL (≈ 1.09 µM) | MIC (Fusobacterium): < 0.03 µg/mL | ED50 (Streptococcus pyogenes [3]): 0.5 mg/kg | MIC (Streptococcus viridans): > 128 µg/mL | MIC [4]: 8 µg/mL (≈ 8.73 µM) | MIC [5]: < 0.03 µg/mL | MIC (Staphylococcus aureus [6]): 1 µg/mL (≈ 1.09 µM) | MIC [7]: 0.06 µg/mL (≈ 0.0655 µM) | MIC (Streptococcus pneumoniae [8]): 0.25 µg/mL (≈ 0.273 µM) | MIC (Streptococcus [9]): 0.25 µg/mL (≈ 0.273 µM) | MIC (Staphylococcus aureus [10]): 1 µg/mL (≈ 1.09 µM) | MIC [11]: > 128 µg/mL | ED50 (Streptococcus pyogenes [12]): 42 mg/kg | MIC [13]: 16 µg/mL (≈ 17.5 µM) | MIC (Streptococcus [14]): 0.25 µg/mL (≈ 0.273 µM) | MIC [15]: 1 µg/mL (≈ 1.09 µM) | MIC (Clostridium septicum): 0.5 µg/mL (≈ 0.546 µM) | MIC [16]: 0.5 µg/mL (≈ 0.546 µM) | MIC (Streptococcus [17]): 1 µg/mL (≈ 1.09 µM) | MIC [18]: 0.5 µg/mL (≈ 0.546 µM) | MIC (Clostridium perfringens): 0.25 µg/mL (≈ 0.273 µM) | MIC (Streptococcus sanguinis): 0.5 µg/mL (≈ 0.546 µM) | MIC (Haemophilus influenzae [19]): 16 µg/mL (≈ 17.5 µM) | MIC (Enterococcus faecium): 2 µg/mL (≈ 2.18 µM) | MIC (Clostridioides difficile): 1 µg/mL (≈ 1.09 µM) | MIC (Bacteroides fragilis [20]): 1 µg/mL (≈ 1.09 µM) | MIC [21]: 0.25 µg/mL (≈ 0.273 µM) | MIC (Staphylococcus aureus [22]): 1 µg/mL (≈ 1.09 µM) | MIC (Anaerococcus prevotii): 8 µg/mL (≈ 8.73 µM) | MIC (Haemophilus influenzae [23]): 32 µg/mL (≈ 34.9 µM) | MIC (Streptococcus [24]): 1 µg/mL (≈ 1.09 µM) | MIC (Streptococcus pyogenes [25]): 0.25 µg/mL (≈ 0.273 µM) | MIC (Bacteroides fragilis [26]): 0.5 µg/mL (≈ 0.546 µM) | MIC (Staphylococcus aureus [27]): 1 µg/mL (≈ 1.09 µM) | MIC (Chlamydia trachomatis): 0.25 µg/mL (≈ 0.273 µM) | MIC (Collinsella aerofaciens [28]): 0.12 µg/mL (≈ 0.131 µM) | MIC [29]: 0.25 µg/mL (≈ 0.273 µM) | MIC (Streptococcus pneumoniae [30]): > 128 µg/mL | MIC (Staphylococcus aureus [31]): 0.5 µg/mL (≈ 0.546 µM) | MIC (Phocaeicola vulgatus): 1 µg/mL (≈ 1.09 µM) | MIC (Streptococcus pyogenes [32]): 0.25 µg/mL (≈ 0.273 µM) | ED50 (Streptococcus pyogenes [33]): 0.5 mg/kg | MIC (Haemophilus influenzae [34]): 16 µg/mL (≈ 17.5 µM) | MIC [35]: 1 µg/mL (≈ 1.09 µM) | MIC (Staphylococcus aureus [36]): 1 µg/mL (≈ 1.09 µM) | MIC (Streptococcus [37]): 1 µg/mL (≈ 1.09 µM) | MIC (Streptococcus [38]): 1 µg/mL (≈ 1.09 µM) | ED50 (Streptococcus pyogenes [39]): 1.3 mg/kg | MIC (Cutibacterium acnes): 0.5 µg/mL (≈ 0.546 µM) | MIC (Bacteroides fragilis [40]): 1 µg/mL (≈ 1.09 µM) | MIC (Eikenella corrodens): 1 µg/mL (≈ 1.09 µM)

CC[C@H]1OC(=O)C[C@@H](O)[C@H](C)[C@@H](O[C@@H]2O[C@H](C)[C@@H](O[C@H]3C[C@@](C)(O)[C@@H](O)[C@H](C)O3)[C@H](N(C)C)[C@H]2O)[C@@H](CC=O)C[C@@H](C)C(=O)/C=C/C(C)=C/[C@@H]1CO
MIC (Haemophilus influenzae [1]): 2 µg/mL (≈ 2.7 µM) | MIC (Streptococcus [2]): 0.5 µg/mL (≈ 0.674 µM) | MIC (Fusobacterium): 0.5 µg/mL (≈ 0.674 µM) | MIC (Streptococcus viridans): > 128 µg/mL | MIC [4]: 4 µg/mL (≈ 5.39 µM) | MIC [5]: 2 µg/mL (≈ 2.7 µM) | MIC (Staphylococcus aureus [6]): 1 µg/mL (≈ 1.35 µM) | MIC [7]: < 0.03 µg/mL | MIC (Streptococcus pneumoniae [8]): 0.5 µg/mL (≈ 0.674 µM) | MIC (Collinsella aerofaciens [41]): 0.12 µg/mL (≈ 0.162 µM) | MIC (Streptococcus [9]): 0.25 µg/mL (≈ 0.337 µM) | MIC (Staphylococcus aureus [10]): 2 µg/mL (≈ 2.7 µM) | MIC [11]: > 128 µg/mL | MIC [13]: 8 µg/mL (≈ 10.8 µM) | MIC (Streptococcus [14]): 0.25 µg/mL (≈ 0.337 µM) | MIC [15]: 2 µg/mL (≈ 2.7 µM) | MIC (Clostridium septicum): 0.5 µg/mL (≈ 0.674 µM) | MIC [16]: 0.12 µg/mL (≈ 0.162 µM) | MIC (Streptococcus [17]): 0.5 µg/mL (≈ 0.674 µM) | MIC [18]: 0.25 µg/mL (≈ 0.337 µM) | MIC (Clostridium perfringens): 0.5 µg/mL (≈ 0.674 µM) | MIC (Streptococcus sanguinis): 0.25 µg/mL (≈ 0.337 µM) | MIC (Haemophilus influenzae [19]): 4 µg/mL (≈ 5.39 µM) | MIC (Enterococcus faecium): 1 µg/mL (≈ 1.35 µM) | MIC (Clostridioides difficile): 1 µg/mL (≈ 1.35 µM) | MIC (Bacteroides fragilis [20]): 2 µg/mL (≈ 2.7 µM) | MIC [21]: 0.25 µg/mL (≈ 0.337 µM) | ED50 (Streptococcus pyogenes [42]): 82 mg/kg | MIC (Staphylococcus aureus [22]): 2 µg/mL (≈ 2.7 µM) | MIC (Anaerococcus prevotii): 8 µg/mL (≈ 10.8 µM) | MIC (Haemophilus influenzae [23]): 8 µg/mL (≈ 10.8 µM) | MIC (Streptococcus [24]): 0.25 µg/mL (≈ 0.337 µM) | MIC (Streptococcus pyogenes [25]): 0.25 µg/mL (≈ 0.337 µM) | MIC (Bacteroides fragilis [26]): 2 µg/mL (≈ 2.7 µM) | MIC (Staphylococcus aureus [27]): 2 µg/mL (≈ 2.7 µM) | MIC (Chlamydia trachomatis): 1 µg/mL (≈ 1.35 µM) | MIC [29]: 0.5 µg/mL (≈ 0.674 µM) | MIC (Streptococcus pneumoniae [30]): 128 µg/mL (≈ 173 µM) | MIC (Staphylococcus aureus [31]): 1 µg/mL (≈ 1.35 µM) | MIC (Phocaeicola vulgatus): 2 µg/mL (≈ 2.7 µM) | MIC (Streptococcus pyogenes [32]): 0.25 µg/mL (≈ 0.337 µM) | ED50 (Streptococcus pyogenes [43]): 1.9 mg/kg | MIC (Haemophilus influenzae [34]): 4 µg/mL (≈ 5.39 µM) | MIC [35]: 1 µg/mL (≈ 1.35 µM) | MIC (Staphylococcus aureus [36]): 1 µg/mL (≈ 1.35 µM) | MIC (Streptococcus [37]): 0.5 µg/mL (≈ 0.674 µM) | MIC (Streptococcus [38]): 1 µg/mL (≈ 1.35 µM) | MIC (Cutibacterium acnes): 0.25 µg/mL (≈ 0.337 µM) | MIC (Bacteroides fragilis [40]): 4 µg/mL (≈ 5.39 µM) | MIC (Eikenella corrodens): 2 µg/mL (≈ 2.7 µM)
